Experimental data as given in PubChem BioAssay.
Activity calls are given as the source filed them. Cut-off read from the data, not from the text of the source, unless noted: active = inhibition above about 30%; inactive = the rest.

What was measured:
[1] = reducers of endogenous Her2 protein level, primary screen, SKBR3 breast tumor cells, AlphaScreen, ATP viability (AID 461;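 active = Her2 level under about 52% in both replicate screens, with viability over 70% of control, limit read from the data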;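 for Her2 level: lower value means less Her2 protein in the cells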;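 for viability: percent of carrier control wells set as 100% viability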); settings: 18-24 h, measured here: SKBR3 viability, ATP luminescence, at 10 µM
[2] = target: Receptor tyrosine-protein kinase erbB-2 (Homo sapiens) (UniProt P04626); test: as above; settings: 18-24 h, at 10 µM, stronger effect = lower value
Receptor tyrosine-protein kinase erbB-2 (Homo sapiens), sequence (P04626 whole entry, looked up): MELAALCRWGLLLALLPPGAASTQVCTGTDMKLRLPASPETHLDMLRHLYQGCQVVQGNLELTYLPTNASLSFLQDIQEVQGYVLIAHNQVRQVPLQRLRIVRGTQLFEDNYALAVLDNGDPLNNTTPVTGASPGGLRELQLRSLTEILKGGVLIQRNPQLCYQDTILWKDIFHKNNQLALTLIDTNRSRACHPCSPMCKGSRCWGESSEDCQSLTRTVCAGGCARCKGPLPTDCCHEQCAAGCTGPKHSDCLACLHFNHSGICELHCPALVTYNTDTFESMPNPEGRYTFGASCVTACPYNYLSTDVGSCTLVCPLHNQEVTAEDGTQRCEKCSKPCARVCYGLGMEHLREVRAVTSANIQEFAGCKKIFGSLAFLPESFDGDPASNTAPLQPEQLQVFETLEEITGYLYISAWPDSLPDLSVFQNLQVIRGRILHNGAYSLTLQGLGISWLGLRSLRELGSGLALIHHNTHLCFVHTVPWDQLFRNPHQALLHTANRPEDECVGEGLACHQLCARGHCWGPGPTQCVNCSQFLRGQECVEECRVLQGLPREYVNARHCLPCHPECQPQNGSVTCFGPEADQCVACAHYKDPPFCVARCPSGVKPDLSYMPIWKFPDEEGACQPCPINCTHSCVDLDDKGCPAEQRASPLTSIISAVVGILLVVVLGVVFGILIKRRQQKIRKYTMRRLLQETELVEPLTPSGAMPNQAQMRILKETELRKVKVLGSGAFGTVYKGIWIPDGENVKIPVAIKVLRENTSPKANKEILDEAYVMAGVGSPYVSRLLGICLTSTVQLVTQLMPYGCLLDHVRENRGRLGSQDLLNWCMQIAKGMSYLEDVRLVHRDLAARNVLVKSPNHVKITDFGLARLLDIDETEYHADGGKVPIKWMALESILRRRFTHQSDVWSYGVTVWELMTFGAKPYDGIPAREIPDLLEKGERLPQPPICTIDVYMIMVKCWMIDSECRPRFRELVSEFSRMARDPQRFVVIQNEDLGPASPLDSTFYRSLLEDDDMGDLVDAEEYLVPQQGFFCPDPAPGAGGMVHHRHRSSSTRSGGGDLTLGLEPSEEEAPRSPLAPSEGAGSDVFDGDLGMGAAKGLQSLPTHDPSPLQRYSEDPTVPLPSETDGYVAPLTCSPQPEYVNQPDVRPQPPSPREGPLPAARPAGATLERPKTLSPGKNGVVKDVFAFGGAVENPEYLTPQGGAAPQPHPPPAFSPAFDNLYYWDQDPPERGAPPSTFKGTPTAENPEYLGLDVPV

[3] = SK-BR-3 cell growth inhibitors, pilot screen, 24 h, human (AID 572;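 active = viability at or below 10% of carrier control in both of two separate runs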;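 note: compound exposure lasted between 18 and 24 h rather than exactly 24 h; 100% = carrier-treated control wells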); settings: SK-BR-3 viability, CellTiter-Glo luminescence, at 10 µM, stronger effect = lower value
[4] = HUVEC growth inhibition – cell-based, human, primary screen (AID 575;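 active = viability at or below 30% in both replicate assays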;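 note: 100% = median of untreated cell wells with 0.1% DMSO on each plate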); settings: HUVEC proliferation, CellTiter-Glo luminescence, 72 h; at 10 µM; stronger effect = lower value
Procedure, shortened: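 Test system: HUVEC primary cells. Quantity: 1250 endothelial cells in each well. Dosing: single-point 10 µM, DMSO 0.1% final. Incubation: 72 h treatment at 37 °C. Measured by: CTG luminescence. Control set: DMSO cell controls and MePR drug controls. Plate: collagen-coated 384-well format.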

[5] = reversal of MRP1-mediated doxorubicin resistance, pilot screen, H69AR cells, doxorubicin co-treatment (AID 601;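 active = viability loss from added drug above about 55%, and viability with drug at most 40%, in both replicates, limit read from the data, passing the limit was not always enough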); settings: CellTiter-Glo, 72 h, at 10 µM; for differential viability (reversal): stronger effect = higher value
[6] = 384-well plate pilot, post-Golgi transport modulator project, inhibition of yeast transport mutant growth (AID 636; in the data active = inhibition above about 31%); settings: absorbance 615 nm, about 18 h, stronger effect = higher value
[7] = growth suppression of yeast trafficking mutant, preliminary HTS, modulators of trafficking downstream of Golgi apparatus project, 1536-format plate, OD 615 nm (AID 637); settings: yeast transport mutant growth, absorbance 615 nm, 18 h; stronger effect = higher value
[8] = H69AR cells + 2 uM doxorubicin, measured here: viability with 2 uM doxorubicin, stronger effect = lower value
[9] = H69AR cells, compound alone cytotoxicity

Row | SMILES | viability [1] | Her2 level [2] | viability [3] | viability [4] | differential viability (reversal) ([5]; H69AR cells + 2 uM doxorubicin) | viability [5, 8] | viability [5, 9] | inhibition [6] | inhibition [7]
1 | N#C/C(C(=O)NCc1ccco1)=C1/SC(Cc2ccc(F)cc2)C(=O)N1c1ccccc1 (stereo not drawn) | 112% | 84% (inactive) | 112% (inactive) | 88.3% (inactive) | -10.3% (inactive) | 58.3% | 48% | -3.68% (inactive) | -1.64% (inactive)
2 | Cc1ccc(C)c(S(=O)(=O)C(C#N)c2nc3ccccc3nc2N2CC(C)OC(C)C2)c1 (stereo not drawn) | 91% | 77% (inactive) | 91% (inactive) | 52.2% (inactive) | -10.3% (inactive) | 70.7% | 60.4% | 0.52% (inactive) | 16.7% (inactive)
3 | Cc1nn(-c2nc3ccccc3s2)c(C)c1Oc1ccccc1O | 102% | 79.5% (inactive) | 102% (inactive) | 20.3% (active) | -6.93% (inactive) | 67% | 60% | -6.13% (inactive) | -0.63% (inactive)
4 | OC(CN1CCOCC1)Cn1c(-c2cccc(Cl)c2)nc2ccccc21 (stereo not drawn) | 100% | 80% (inactive) | 100% (inactive) | 54.4% (inactive) | -47.5% (inactive) | 66% | 18.5% | -6.75% (inactive) | -1.11% (inactive)
5 | COC(=O)c1ccccc1S(=O)(=O)N(Cc1cc2cc3c(cc2[nH]c1=O)OCO3)C1CCCCC1 | 83% | 98.5% (inactive) | 83% (inactive) | 82.6% (inactive) | -7.41% (inactive) | 67.4% | 60% | 4.74% (inactive) | -2% (inactive)
6 | CCOc1ccccc1-n1nnnc1SCC(=O)Nc1cc2oc3ccccc3c2cc1OC | 68.5% | 102% (inactive) | 68.5% (inactive) | 63.6% (inactive) | -11.1% (inactive) | 54.7% | 43.6% | 4.16% (inactive) | -9.05% (inactive)
7 | CC(=O)N1CCN(c2ccc(NC(=O)c3ccc(C(C)(C)C)cc3)cc2)CC1 | 74.5% | 94% (inactive) | 74.5% (inactive) | 38.7% (inactive) | -12.4% (inactive) | 56.6% | 44.2% | -6.08% (inactive) | -11.3% (inactive)
8 | N#CC(C(=O)C1CCCCC1)c1nc2ccccc2[nH]1 (stereo not drawn) | 91.5% | 89.5% (inactive) | 91.5% (inactive) | 82% (inactive) | -19.9% (inactive) | 76.1% | 56.1% | 0.66% (inactive) | 20.6% (inactive)
9 | COc1ccc(C2=NOC(C(=O)Nc3cc(Br)ccc3O)C2)cc1OC (stereo not drawn) | 108% | 89% (inactive) | 108% (inactive) | 56.4% (inactive) | -10.5% (inactive) | 70.6% | 60.1% | -6.76% (inactive) | 1.8% (inactive)
10 | CCCNC(=O)c1c(N)n(-c2cc(OC)cc(OC)c2)c2nc3ccccc3nc12 | 89% | 73.5% (inactive) | 89% (inactive) | 38.6% (inactive) | -9.04% (inactive) | 66.7% | 57.6% | -3.87% (inactive) | 2.3% (inactive)
11 | CCC(Sc1nc2n[nH]c(C)c2c(=N)n1-c1cc(Cl)ccc1C)C(=O)N1CCOCC1 (stereo not drawn) | 92.5% | 96% (inactive) | 92.5% (inactive) | 71.2% (inactive) | 29.3% (inactive) | 17% | 46.3% | 2.37% (inactive) | -10% (inactive)
12 | COc1cc(-c2noc(-c3ccccc3C(=O)NCc3ccco3)n2)cc(OC)c1OC | 79% | 72.5% (inactive) | 79% (inactive) | 55.6% (inactive) | -6.29% (inactive) | 65.2% | 59% | -5.14% (inactive) | 1.11% (inactive)
13 | CCOC(=O)Cc1nnc2c(Nc3ccccc3F)nc3nonc3n12 | 108% | 95.5% (inactive) | 108% (inactive) | 36.9% (inactive) | -18.9% (inactive) | 31.5% | 12.6% | -3.9% (inactive) | -2.54% (inactive)
14 | O=C(Nc1sc2c(c1C(=O)NCc1ccco1)CCCC2)c1ccc2c(c1)OCO2 | 89.5% | 92.5% (inactive) | 89.5% (inactive) | 78.7% (inactive) | -11.3% (inactive) | 72.7% | 61.4% | 1.22% (inactive) | -6.35% (inactive)
15 | COc1ccc(N2CCN(Cc3cc(=O)oc4cc(C)c(Cl)c(C)c34)CC2)cc1 | 93.5% | 83.5% (inactive) | 93.5% (inactive) | 84.1% (inactive) | -1.03% (inactive) | 75.8% | 74.8% | -7.33% (inactive) | 1.9% (inactive)
16 | CCc1cc2c(=O)c(-c3ccc4c(c3)OCCO4)coc2cc1OC(=O)c1ccco1 | 72.5% | 68% (inactive) | 72.5% (inactive) | 64.3% (inactive) | -13.3% (inactive) | 63.9% | 50.5% | -3.29% (inactive) | 2.79% (inactive)
17 | COc1ccc(C(C)(C)C)cc1NC(=O)Nc1ccc2c(c1)OCO2 | 108% | 89.5% (inactive) | 108% (inactive) | 64.8% (inactive) | -12% (inactive) | 57.2% | 45.3% | -1.18% (inactive) | 23.4% (inactive)
